Data from ChEMBL document CHEMBL1126137, “Structure-function studies in a series of carboxyl-terminal octapeptide analogues of anaphylatoxin C5a” (J Med Chem, 1992).
Where a SMILES comes first, the peptide text is derived from it. [ ]: non-standard residue; d: D form. Cha = N[C@@H](CC1CCCCC1)C(=O)O; Nle = CCCC[C@H](N)C(=O)O

Legend:
[1] = Compound was evaluated for its ability to stimulate polymorphonuclear leukocyte (PMNL) chemokinetic migration; format: functional, Homo sapiens
Method in brief: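 Human blood PMNL from density-gradient centrifugation, with hypotonic red-cell lysis and three washes. Cells at 2×10^8/mL in 0.3% agarose, set as 1-μL droplets, chilled 10 min on ice, then overlaid with buffer ± stimulus. Buffer: Earle's salts, 20 mM HEPES pH 7.0, 0.25% gelatin. Run 2 h at 37 °C. Migration from droplet edge, minus buffer control, as % of peak rC5a response. Dose-response dosing.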

[2] = biological target: T1, C5a anaphylatoxin chemotactic receptor 1 (Homo sapiens, UniProt P21730); assay: Ability to inhibit the binding of […] to polymorphonuclear leukocyte (PMNL) membrane receptor
T1 sequence (P21730 whole entry): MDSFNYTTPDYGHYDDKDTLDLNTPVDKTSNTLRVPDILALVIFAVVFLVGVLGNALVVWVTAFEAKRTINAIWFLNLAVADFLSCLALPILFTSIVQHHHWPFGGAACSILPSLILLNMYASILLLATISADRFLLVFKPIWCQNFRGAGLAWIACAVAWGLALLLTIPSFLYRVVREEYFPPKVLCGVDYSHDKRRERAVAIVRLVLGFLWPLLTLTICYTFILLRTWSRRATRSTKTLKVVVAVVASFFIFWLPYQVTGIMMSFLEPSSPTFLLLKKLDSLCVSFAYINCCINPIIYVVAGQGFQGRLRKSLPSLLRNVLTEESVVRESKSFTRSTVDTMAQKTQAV
Method in brief: (§1)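 Competition for radioiodinated C5a binding to human PMNL membranes, isolated by nitrogen cavitation and Percoll gradient. Tracer made by glucose oxidase-lactoperoxidase iodination and affinity-purified. Buffered balanced salts (pH 7.0), 0.25% gelatin, protease inhibitors, 50–250 pM 125I-C5a, 5–20 μg/mL membranes. 60 min, ambient temperature, filtration. IC50 from linear regression; Ki by Cheng–Prusoff. Single-point lines give percent inhibition at 1 mM peptide.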

[3] = biological target: T2, C5a anaphylatoxin chemotactic receptor 1 (Homo sapiens) (UniProt P21730); assay: Compound was evaluated for its ability to inhibit the binding of […] to polymorphonuclear leukocyte (PMNL) membrane receptor at 1 mM concentration.; method in brief: as §1
T2 sequence (whole entry): T1 sequence (P21730 whole entry)

Row | Compound | Efficacy [1] [%] | Ki [2] [µM] | inhibition [3] [%]
1 | CC(=O)N[C@@H](Cc1c[nH]cn1)C(=O)N[C@@H](CCCCN)C(=O)N[C@@H](CC(=O)O)C(=O)N[C@@H](CC1CCCCC1)C(=O)N[C@@H](CC1CCCCC1)C(=O)N[C@@H](CC1CCCCC1)C(=O)NCC(=O)N[C@@H](CCCN=C(N)N)C(=O)O (Ac-HKD[Cha][Cha][Cha]GR-OH) | 75 | 25 | 
2 | CSCC[C@H](NC(=O)[C@H](CC(=O)O)NC(=O)[C@H](CCCCN)NC(=O)[C@H](Cc1c[nH]cn1)NC(C)=O)C(=O)N[C@@H](CCC(N)=O)C(=O)N[C@@H](CC1CCCCC1)C(=O)NCC(=O)N[C@@H](CCCN=C(N)N)C(=O)O (Ac-HKDMQ[Cha]GR-OH) |  |  | 30
3 | Ac-HKDMQLGR-OH | 107 |  | 
4 | CCC[C@H](NC(=O)[C@H](CC1CCCCC1)NC(=O)[C@H](CC1CCCCC1)NC(=O)[C@H](CC(=O)O)NC(=O)[C@H](CCCCN)NC(=O)[C@H](Cc1c[nH]cn1)NC(C)=O)C(=O)N[C@H](C)C(=O)N[C@@H](CCCN=C(N)N)C(=O)O | 55 | 5.3 | 
5 | CCCC[C@H](NC(=O)[C@H](CCCC)NC(=O)[C@H](CCCC)NC(=O)[C@H](CC(=O)O)NC(=O)[C@H](CCCCN)NC(=O)[C@H](Cc1c[nH]cn1)NC(C)=O)C(=O)NCC(=O)N[C@@H](CCCN=C(N)N)C(=O)O (Ac-HKD[Nle][Nle][Nle]GR-OH) |  | 210 | 
6 | CC[C@H](C)[C@H](NC(=O)[C@H](CC1CCCCC1)NC(=O)[C@H](CC1CCCCC1)NC(=O)[C@H](CC(=O)O)NC(=O)[C@H](CCCCN)NC(=O)[C@H](Cc1c[nH]cn1)NC(C)=O)C(=O)N[C@H](C)C(=O)N[C@@H](CCCN=C(N)N)C(=O)O | 56 | 2 | 
7 | CC(=O)N[C@@H](Cc1c[nH]cn1)C(=O)N[C@@H](CCCCN)C(=O)N[C@@H](CC(=O)O)C(=O)N[C@@H](CC1CCCCC1)C(=O)N[C@@H](CC1CCCCC1)C(=O)N[C@@H](CC1CCCCC1)C(=O)N[C@H](C)C(=O)N[C@@H](CCCN=C(N)N)C(=O)O | 67 | 10 | 
8 | CC(=O)N[C@@H](Cc1c[nH]cn1)C(=O)N[C@@H](CCCCN)C(=O)N[C@@H](CC(=O)O)C(=O)N[C@@H](CC1CCCCC1)C(=O)N[C@@H](CC1CCCCC1)C(=O)N[C@H](C(=O)N[C@H](C)C(=O)N[C@@H](CCCN=C(N)N)C(=O)O)C(C)C | 60 | 1.6 | 
9 | CC(=O)N[C@@H](Cc1c[nH]cn1)C(=O)N[C@@H](CCCCN)C(=O)N[C@@H](CC(=O)O)C(=O)N[C@@H](CC1CCCCC1)C(=O)N[C@H](CC1CCCCC1)C(=O)N[C@@H](CC(C)C)C(=O)N[C@H](C)C(=O)N[C@@H](CCCN=C(N)N)C(=O)O |  |  | 26
10 | CC(=O)N[C@@H](Cc1c[nH]cn1)C(=O)N[C@@H](CCCCN)C(=O)N[C@@H](CC(=O)O)C(=O)N[C@@H](Cc1ccc(O)cc1)C(=O)N[C@@H](Cc1ccc(O)cc1)C(=O)N[C@@H](Cc1ccc(O)cc1)C(=O)N[C@H](C)C(=O)N[C@@H](CCCN=C(N)N)C(=O)O |  |  | < 20
11 | CC(=O)N[C@@H](Cc1c[nH]cn1)C(=O)NC(CCCCN)C(=O)N[C@@H](CC(=O)O)C(=O)NC(CC1CCCCC1)C(=O)N[C@H](CC1CCCCC1)C(=O)N[C@@H](CC(C)C)C(=O)N[C@H](C)C(=O)N[C@@H](CCCN=C(N)N)C(=O)O (single isomer, unassigned) | 71 | 600 | 
12 | CC(=O)N[C@@H](Cc1c[nH]cn1)C(=O)N[C@@H](CCCCN)C(=O)N[C@@H](CC(=O)O)C(=O)N[C@@H](CC1CCCCC1)C(=O)N[C@@H](CC1CCCCC1)C(=O)N[C@@H](CC(C)C)C(=O)N[C@H](C)C(=O)N[C@@H](CCCN=C(N)N)C(=O)O | 57 | 2.9 | 
13 | CC(=O)N[C@@H](Cc1c[nH]cn1)C(=O)N[C@@H](CCCCN)C(=O)N[C@@H](CC(=O)O)C(=O)N[C@@H](Cc1ccccc1)C(=O)N[C@@H](Cc1ccccc1)C(=O)N[C@@H](Cc1ccccc1)C(=O)N[C@H](C)C(=O)N[C@@H](CCCN=C(N)N)C(=O)O | 109 | 750 | 
